These results are taken from ChEMBL document CHEMBL1132435 (J Med Chem, 1999).

Where a SMILES comes first, the peptide text is derived from it. [ ]: non-standard residue; d: D form. The star is where a group is joined. X1 = COc1ccc(C[C@@H](CN[C@@H](CCCNC(=N)N)C(=O)O)N*)cc1; Hyp = O=C(O)[C@@H]1C[C@@H](O)CN1; 2Thi = N[C@@H](Cc1cccs1)C(=O)O Where only a bound is given, the exact number is not on record here.

The species entered for test [1] is Homo sapiens. As to the kind of experiment: (§1) Agonistic activity on human umbilical vein(HUV) in presence of inhibitors. It is filed as functional, organism-based. As to conditions: read-out: pA2 (converted). The essentials:
(§2)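 Human umbilical vein segments; cumulative concentration-response to agonist measured as contraction, run with or without protease inhibitors. Maximal contraction of each segment obtained after washout with U46619 (1 μM).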

The species named for test [2] is Rattus norvegicus. In words: (§3) Agonistic activity on rat uterus(RUT) in presence of inhibitors. It is filed as functional, organism-based. The conditions noted are these: read-out: pA2 (converted). The essentials: (§4)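 Uterus from female Sprague–Dawley rats (250-300 g) pretreated with diethylstilbestrol 0.1 mg/kg s.c. 18 h before CO2 kill. Tissue placed in Jalon solution (mM: NaCl 154, KCl 5.6, NaHCO3 1.7, MgCl2 1.4, glucose 5.5, CaCl2 0.3). One cumulative concentration-response curve per segment, run with or without protease inhibitors. Maximum per segment taken with angiotensin II (3 μM). Means ± SEM, n = 5; pD2.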

Test [3] addresses T1, B2 bradykinin receptor (Rattus norvegicus, UniProt P25023).
T1 sequence (P25023 whole entry): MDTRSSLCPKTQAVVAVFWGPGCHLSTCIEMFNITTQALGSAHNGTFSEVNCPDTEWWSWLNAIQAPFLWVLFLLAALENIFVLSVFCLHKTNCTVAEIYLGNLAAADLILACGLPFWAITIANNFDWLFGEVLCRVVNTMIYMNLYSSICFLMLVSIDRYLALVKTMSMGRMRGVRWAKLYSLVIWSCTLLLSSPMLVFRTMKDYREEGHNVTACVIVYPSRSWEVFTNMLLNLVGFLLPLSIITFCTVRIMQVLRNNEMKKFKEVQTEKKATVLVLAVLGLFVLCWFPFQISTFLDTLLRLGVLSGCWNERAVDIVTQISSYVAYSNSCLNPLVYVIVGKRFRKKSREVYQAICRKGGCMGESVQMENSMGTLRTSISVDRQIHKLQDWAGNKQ
In words: Binding affinity against rat bradykinin B2 receptors expressed in CHO cells using [3H]bradykinin as radioligand. It is filed as cell-based. In a few lines: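 Membranes of stably transfected CHO cells (human or rat B2 receptor), prepared in 20 mM TES pH 6.8 with 1 mM 1,10-phenanthroline, 140 µg/mL bacitracin and 0.1% BSA, spun at 40 000g. […] Filtration on PEI-soaked GF/B filters. Ki, means ± SEM (n = 3 or 4).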

In the next test the target is T2, B1 bradykinin receptor (Homo sapiens, UniProt P46663).
T2 sequence (P46663 whole entry): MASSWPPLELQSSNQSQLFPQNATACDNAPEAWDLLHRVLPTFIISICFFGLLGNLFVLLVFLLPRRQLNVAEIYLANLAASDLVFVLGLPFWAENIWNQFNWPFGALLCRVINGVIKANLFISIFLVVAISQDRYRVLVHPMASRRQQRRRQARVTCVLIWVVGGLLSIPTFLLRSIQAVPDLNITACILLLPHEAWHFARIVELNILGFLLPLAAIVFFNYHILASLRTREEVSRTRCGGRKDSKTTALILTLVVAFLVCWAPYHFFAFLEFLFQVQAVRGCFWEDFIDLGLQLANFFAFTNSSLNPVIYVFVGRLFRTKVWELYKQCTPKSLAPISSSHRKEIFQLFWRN
As to the kind of experiment: Binding affinity against human cloned Bradykinin receptor B1 expressed in HEK 293 cells using [3H]des-Arg10-[Leu9]-kallidin as radioligand.

Test [4] concerns the target T3, B2 bradykinin receptor (Homo sapiens, UniProt P30411).
T3 sequence (P30411 whole entry): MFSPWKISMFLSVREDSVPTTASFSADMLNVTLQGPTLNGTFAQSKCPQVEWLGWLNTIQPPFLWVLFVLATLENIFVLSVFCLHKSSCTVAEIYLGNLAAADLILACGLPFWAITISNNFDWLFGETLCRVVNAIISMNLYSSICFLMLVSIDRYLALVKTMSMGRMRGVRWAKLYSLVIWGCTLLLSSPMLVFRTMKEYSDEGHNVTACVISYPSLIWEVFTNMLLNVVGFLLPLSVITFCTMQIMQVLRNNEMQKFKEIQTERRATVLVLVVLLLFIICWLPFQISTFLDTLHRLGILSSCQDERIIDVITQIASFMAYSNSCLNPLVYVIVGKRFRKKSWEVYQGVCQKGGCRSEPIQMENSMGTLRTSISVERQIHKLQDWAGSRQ
In words: Binding affinity against human cloned Bradykinin receptor B2 expressed in CHO cells using [3H]-bradykinin as radioligand. The test is classed as cell-based. The essentials:
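Membranes of stably transfected CHO cells (human or rat B2 receptor), prepared in 20 mM TES pH 6.8 with 1 mM 1,10-phenanthroline, 140 µg/mL bacitracin and 0.1% BSA, spun at 40 000g. Filtration on PEI-soaked GF/B filters.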

Test [5] is filed under the species Homo sapiens. In words: Agonistic activity on human umbilical vein(HUV) in absence of inhibitors. The test is classed as functional. In a few lines:
as §2

Test [6] is filed under the species Homo sapiens. Described as §1. The test is classed as functional. In a few lines: as §2
For test [7], the species on record is Rattus norvegicus. In words: Agonistic activity on rat uterus(RUT) in absence of inhibitors. It is filed as functional. The essentials: as §4
The species named for test [8] is Rattus norvegicus. Described as §3. The test is classed as functional. The essentials:
as §4

The target of test [9] is T1, B2 bradykinin receptor. In words: Binding affinity against rat Bradykinin receptor B2 expressed in CHO cells using [3H]-bradykinin as radioligand. It is filed as cell-based. The essentials:
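Competition binding on membranes from stably transfected CHO cells. Cells were scraped into 20 mM TES pH 6.8 with 1 mM 1,10-phenanthroline, 140 µg/mL bacitracine and 0.1% BSA, and membranes were pelleted at 40 000g for 15 min. […] Bound label was collected by filtration on PEI-presoaked GF/B filters and counted by scintillation. n = 3 or 4.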

Regarding `NC(N)=NCCC[C@@H](N)C(=O)N[C@@H](CCCN=C(N)N)C(=O)N1CCC[C@H]1C(=O)N1C[C@H](O)C[C@H]1C(=O)NCC(=O)N[C@@H](Cc1cccs1)C(=O)N[C@@H](CO)C(=O)N1Cc2ccccc2C[C@@H]1C(=O)N1[C@H](C(=O)N[C@@H](CCCN=C(N)N)C(=O)O)C[C@@H]2CCCC[C@@H]21` [ICATIBANT], the Kb in the test listed under Homo sapiens [1] is 6.61 nM; in the test filed under Rattus norvegicus [2] it was 1.15 nM. For the same compound, the affinity at B2 bradykinin receptor [3] corresponds to a Ki of 0.077 nM.

`N=C(N)NCCC[C@@H](N)C(=O)N[C@@H](CCCNC(=N)N)C(=O)N1CCC[C@H]1C(=O)N1CC(O)C[C@H]1C(=O)NCC(=O)N[C@@H](Cc1cccs1)C(=O)N[C@@H](CO)C(=O)N[C@H]1CSc2ccccc2N(CC(=O)N[C@@H](CCCNC(=N)N)C(=O)O)C1=O` (stereo partly specified): the inhibition constant (Ki) is over 10000 nM at B1 bradykinin receptor and 162 nM at B2 bradykinin receptor [4].

`COc1ccc(C[C@@H](CN[C@@H](CCCNC(=N)N)C(=O)O)NC(=O)[C@@H]2CCCN2C(=O)[C@H](CO)NC(=O)[C@H](Cc2cccs2)NC(=O)CNC(=O)[C@@H]2C[C@@H](O)CN2C(=O)[C@@H]2CCCN2C(=O)[C@@H](N)CCCNC(=N)N)cc1` [LABRADIMIL] (H-RP[Hyp]G[2Thi]SP-X1) displayed an inhibition constant Ki on B2 bradykinin receptor [4] of 19 nM. The values for the pD2 in the test listed under Homo sapiens [5] and in the test filed under Homo sapiens [6] were 6.9 and 7.1, respectively.

Compound `N=C(N)NCCC[C@H](NC(=O)CN1C(=O)[C@H](NC(=O)[C@H](CO)NC(=O)[C@H](Cc2ccccc2)NC(=O)CNC(=O)[C@@H]2CCCN2C(=O)[C@@H]2CCCN2C(=O)[C@@H](N)CCCNC(=N)N)CSc2ccccc21)C(=O)O` showed an inhibitory constant (Ki) on B1 bradykinin receptor of over 10000 nM.

Regarding `NC(N)=NCCC[C@@H](N)C(=O)N[C@@H](CCCN=C(N)N)C(=O)N1CCC[C@H]1C(=O)N1CC(O)C[C@H]1C(=O)NCC(=O)N[C@@H](Cc1cccs1)C(=O)N[C@@H](CO)C(=O)N[C@@H]1CSc2ccccc2N(CC(=O)N[C@@H](CCCN=C(N)N)C(=O)O)C1=O` (stereo partly specified), the results for the inhibition constant Ki at B1 bradykinin receptor, on B2 bradykinin receptor [4] and on B2 bradykinin receptor [3] were over 10000 nM, 0.7 nM and 6 nM, respectively. Besides, the pD2 in the test listed under Rattus norvegicus [7] came out at 7.2; in the test listed under Homo sapiens [5], 6.7; in the test filed under Rattus norvegicus [8] it was 7.5; in the test filed under Homo sapiens [6] it was 6.8.

On B2 bradykinin receptor [9], “H-RPPGFSPFR-OH [BRADYKININ] [listing 1 of 2 here]” registered a Ki of 0.46 nM.

Turning to “H-RPPGFSPFR-OH [BRADYKININ] [listing 2 of 2 here]”, the pD2 is on record as 7.33 in the test filed under Rattus norvegicus [7], 7.4 in the test listed under Homo sapiens [5], 8.3 in the test filed under Rattus norvegicus [8] and 7.9 in the test filed under Homo sapiens [6].

The Ki is a measure of affinity in units of concentration, obtained from inhibition or displacement. A lower Ki goes with a stronger hold on the target.
